Data: ChEMBL document CHEMBL1152781, “Design, synthesis, and structure-activity analysis of isoform-selective retinoic acid receptor beta ligands” (J Med Chem, 2009)
Values after ≈ are worked out from the molar mass of the structure shown. Each block holds one compound with its values, some of them ahead of it. Active and inactive are the calls of the source. The calls are words filed in the database; no cut-off is given here.

Key:
[1] = molecular target: T1, Retinoic acid receptor beta (Homo sapiens, UniProt P10826); test: Agonist activity at RARbeta2 expressed in mouse NIH3T3 cells by R-SAT assay; assay type: functional, cell-based; conditions: for pEC50: nih3t3
T1 sequence (P10826 whole entry): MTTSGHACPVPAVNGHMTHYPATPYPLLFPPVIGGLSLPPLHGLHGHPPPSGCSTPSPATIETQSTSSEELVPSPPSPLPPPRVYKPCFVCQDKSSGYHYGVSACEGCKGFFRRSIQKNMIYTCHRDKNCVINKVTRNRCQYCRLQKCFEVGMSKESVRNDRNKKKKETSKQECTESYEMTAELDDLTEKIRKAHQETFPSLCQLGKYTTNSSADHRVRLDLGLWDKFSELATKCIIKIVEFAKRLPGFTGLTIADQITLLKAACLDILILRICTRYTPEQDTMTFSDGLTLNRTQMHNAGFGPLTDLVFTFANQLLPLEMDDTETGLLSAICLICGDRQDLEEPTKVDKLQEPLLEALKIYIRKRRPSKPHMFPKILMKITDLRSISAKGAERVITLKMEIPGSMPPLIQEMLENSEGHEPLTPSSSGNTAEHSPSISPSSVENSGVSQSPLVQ

[2] = molecular target: T2, Retinoic acid receptor beta (Homo sapiens) (UniProt P10826); test: Agonist activity at RARbeta2 expressed in mouse NIH3T3 cells by R-SAT assay relative to Am-580; assay type: functional, cell-based
T2 sequence (whole entry): T1 sequence (P10826 whole entry)
Summary of the method: (§1)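 High-throughput cell-proliferation functional assay (R-SAT). Efficacy is expressed relative to reference agonist AM-580, which is set to 100%. pEC50 and efficacy are means of at least three experiments ± SD. […] Where marked, efficacy is the maximum at concentrations <10 µM.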

[3] = molecular target: T2, Retinoic acid receptor beta (Homo sapiens); test: Activity at RARbeta1 expressed in mouse NIH3T3 cells at <10 uM by R-SAT assay relative to Am-580; assay type: cell-based; summary of the method: as §1
[4] = molecular target: T3, Retinoic acid receptor gamma (Homo sapiens) (UniProt P13631); test: Activity at RARgamma expressed in mouse NIH3T3 cells at <10 uM by R-SAT assay relative to Am-580; assay type: cell-based; summary of the method: as §1
T3 sequence (whole entry): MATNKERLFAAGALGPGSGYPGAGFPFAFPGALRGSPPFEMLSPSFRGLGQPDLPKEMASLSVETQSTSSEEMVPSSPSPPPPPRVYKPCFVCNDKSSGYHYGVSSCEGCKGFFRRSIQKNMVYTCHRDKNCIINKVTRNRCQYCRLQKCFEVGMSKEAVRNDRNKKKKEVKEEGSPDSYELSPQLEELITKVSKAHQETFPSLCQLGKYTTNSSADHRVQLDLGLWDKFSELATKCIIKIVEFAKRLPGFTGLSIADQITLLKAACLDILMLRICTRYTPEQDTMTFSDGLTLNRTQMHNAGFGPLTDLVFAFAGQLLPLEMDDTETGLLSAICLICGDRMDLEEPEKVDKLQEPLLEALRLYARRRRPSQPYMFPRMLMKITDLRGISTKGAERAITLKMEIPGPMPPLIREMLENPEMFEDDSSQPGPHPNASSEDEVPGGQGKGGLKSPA

[5] = molecular target: T4, Retinoic acid receptor alpha (Homo sapiens, UniProt P10276); test: Activity at RARalpha expressed in mouse NIH3T3 cells by R-SAT assay; assay type: cell-based; conditions: for pEC50: nih3t3
T4 sequence (P10276 whole entry): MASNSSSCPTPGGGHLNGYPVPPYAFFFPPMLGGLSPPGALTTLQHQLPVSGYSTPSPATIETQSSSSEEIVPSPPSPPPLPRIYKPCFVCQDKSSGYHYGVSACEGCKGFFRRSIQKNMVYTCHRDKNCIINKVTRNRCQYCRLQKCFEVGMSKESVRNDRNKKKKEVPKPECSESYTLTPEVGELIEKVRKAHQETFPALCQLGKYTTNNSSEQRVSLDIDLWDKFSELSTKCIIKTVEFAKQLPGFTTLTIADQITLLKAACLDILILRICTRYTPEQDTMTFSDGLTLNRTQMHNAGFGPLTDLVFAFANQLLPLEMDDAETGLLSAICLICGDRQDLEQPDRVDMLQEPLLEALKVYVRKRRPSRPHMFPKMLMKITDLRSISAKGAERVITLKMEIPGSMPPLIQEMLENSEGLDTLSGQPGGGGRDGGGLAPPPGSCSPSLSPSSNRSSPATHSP

[6] = Aqueous solubility in phosphate buffer at pH 7.4; assay type: physicochemical
[7] = Metabolic stability in human liver microsomes assessed as intrinsic clearance; assay type: ADME, Microsome
Summary of the method: (§2)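 Liver microsomes, rat or human, as stated per line. Read-out is intrinsic clearance in µL/(min·mg) protein. Hepatic extraction was calculated without correcting for the unbound fraction of drug in plasma.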

[8] = molecular target: T1, Retinoic acid receptor beta; test: Activity at RARbeta1 expressed in mouse NIH3T3 cells by R-SAT assay; assay type: cell-based
[9] = molecular target: T5, Retinoic acid receptor gamma (Homo sapiens, UniProt P13631); test: Activity at RARgamma expressed in mouse NIH3T3 cells by R-SAT assay; assay type: cell-based; conditions: for pEC50: nih3t3
T5 sequence (P13631 whole entry): T3 sequence (whole entry)

[10] = molecular target: T2, Retinoic acid receptor beta (Homo sapiens); test: Activity at RARbeta1 expressed in mouse NIH3T3 cells by R-SAT assay relative to Am-580; assay type: cell-based; summary of the method: as §1
[11] = molecular target: T3, Retinoic acid receptor gamma (Homo sapiens); test: Activity at RARgamma expressed in mouse NIH3T3 cells by R-SAT assay relative to Am-580; assay type: cell-based; summary of the method: as §1
[12] = molecular target: T6, Retinoic acid receptor alpha (Homo sapiens) (UniProt P10276); test: Activity at RARalpha expressed in mouse NIH3T3 cells at <10 uM by R-SAT assay relative to Am-580; assay type: cell-based; summary of the method: as §1
T6 sequence (whole entry): T4 sequence (P10276 whole entry)

[13] = Metabolic stability in rat liver microsomes assessed as intrinsic clearance; assay type: ADME, Microsome; summary of the method: as §2
NIH3T3 [14] = test: Selectivity for RARbeta2 expressed in mouse NIH3T3 cells over RARalpha expressed in mouse NIH3T3 cells; assay type: cell-based
MCF7 [15] = test: Inhibition of human MCF7 cell proliferation; assay type: functional, cell-based
NIH3T3 [16] = test: Selectivity for RARbeta2 expressed in mouse NIH3T3 cells over RARbeta1 expressed in mouse NIH3T3 cells; assay type: cell-based
NIH3T3 [17] = test: Selectivity for RARbeta2 expressed in mouse NIH3T3 cells over RARgamma expressed in mouse NIH3T3 cells; assay type: cell-based
MCF7 [18] = test: Inhibition of human MCF7 cell proliferation assessed as inhibition of DNA synthesis by [3H]thymidine incorporation assay; assay type: functional, cell-based
[19] = Distribution coefficient, log D of the compound; assay type: physicochemical; conditions: octanol/water
Summary of the method: (§3)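 Lipophilicity descriptors, cLogD at pH 7.4 and cLogP, are mostly calculated. Values in parentheses are experimentally determined.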

NTERA2 = test: Induction of neurite outgrowth in human NTERA2 cells; assay type: functional, cell-based
[20] = Lipophilicity, Log P of the compound; assay type: physicochemical; conditions: octanol/water; summary of the method: as §3
[21] = molecular target: T2, Retinoic acid receptor beta (Homo sapiens); test: Activation of RARbeta2 expressed in HEK293 cells after 48 hrs by RARE-luciferase reporter gene assay; assay type: cell-based
[22] = Clearance in rat; assay type: ADME, organism-based; conditions: in vivo

Structure (SMILES): CCCCOCCOc1ccc(-c2ccc(C(=O)O)c(F)c2)cc1
EC50 [1]: 20 nM
Efficacy [2]: 108%
Efficacy [3]: 36%
solubility [6]: 20 µg/mL (≈ 60.2 µM)
Efficacy [4]: 37%
EC50 [5]: 1580 nM
microsomal CLint [7]: 8 µL/min/mg

Structure (SMILES): CCCCCCCCc1ccc(-c2ccc(C(=O)O)c(F)c2)cc1
EC50 [8]: 398 nM
EC50 [1]: 39.8 nM
Efficacy [2]: 114%
EC50 [9]: 158 nM
EC50 [5]: 2000 nM
Efficacy [10]: 54%
Efficacy [11]: 84%

Structure (SMILES): CCCCCCCc1ccc(-c2ccc(C(=O)O)c(F)c2)cc1
EC50 [1]: 126 nM
Efficacy [2]: 50%

Structure (SMILES): CCCCCCCCc1ccc(-c2ccc(C(=O)O)c(C)c2)cc1
EC50 [1]: 631 nM
Efficacy [2]: 84%

Structure (SMILES): CCCCCCCCc1ccc(-c2ccc(C(=O)O)s2)cc1
pEC50 [1]: > 5
Activity [2]: inactive

Structure (SMILES): CCCCOCCOc1cc(C)c(-c2ccc(C(=O)O)cc2)cc1C
EC50 [1]: 251 nM
Efficacy [2]: 41%

Structure (SMILES): CCCCCCOc1ccc(-c2ccc(C(=O)O)cc2)cc1
EC50 [1]: 31.6 nM
Efficacy [2]: 72%
Activity [10]: inactive

Structure (SMILES): CCCCCCCc1cnc(-c2ccc(C(=O)O)cc2)nc1
EC50 [1]: 1000 nM
Efficacy [2]: 93%

Structure (SMILES): CCCCCCCCOc1ccc(-c2ccc(C(=O)O)cc2)cc1
EC50 [8]: 1000 nM
EC50 [1]: 100 nM
Efficacy [2]: 70%
Efficacy [10]: 49%

Structure (SMILES): CCCCOCCOc1nc(-c2ccc(C(=O)O)cc2)sc1C
EC50 [8]: 1260 nM
EC50 [1]: 79.4 nM
Efficacy [2]: 99%
Efficacy [4]: 54%
Efficacy [10]: 45%

Structure (SMILES): CCCCOCCOc1ccc(-c2ccc(C(=O)O)cc2)cc1
EC50 [1]: 63.1 nM
Efficacy [2]: 78%
pEC50 [9]: > 5
pEC50 [5]: > 5
Activity [10]: inactive
Activity [11]: inactive

Structure (SMILES): CCCCCCCCc1ccc(-c2ccc(C(=O)O)cc2)cc1
EC50 [8]: 2000 nM
microsomal CLint [13]: 5 µL/min/mg
fold change (FC) (NIH3T3 [14]): 100
Activity (MCF7 [15]): Dose-dependent effect
fold change (FC) (NIH3T3 [16]): 100
fold change (FC) (NIH3T3 [17]): 100
Activity (MCF7 [18]): Active
logD [19]: 4.5
Activity (NTERA2): Active
solubility [6]: < 1 µg/mL
Efficacy [4]: 31%
logP [20]: 7.9
EC50 [5]: 2510 nM
microsomal CLint [7]: 5 µL/min/mg
Efficacy [10]: 29%
Activity [21]: Active

Structure (SMILES): CCCCCCCCc1ccc(-c2ccc(C(=O)O)cc2F)cc1
EC50 [1]: 100 nM
Efficacy [2]: 85%

Structure (SMILES): CCCCCCNC(=O)COc1ccc(-c2ccc(C(=O)O)cc2)cc1
pEC50 [1]: > 5
Activity [2]: inactive

Structure (SMILES): CCOCCOc1nc(-c2ccc(C(=O)O)cc2)sc1C
EC50 [1]: 63.1 nM
Efficacy [2]: 78%

Other lines, results leading:

EC50 [1]: 126 nM
Efficacy [2]: 100%
Structure (SMILES): CCCOCCOc1nc(-c2ccc(C(=O)O)cc2)sc1C

Efficacy [2]: 75%
Efficacy [3]: 28%
Efficacy [4]: 31%
pEC50 [5]: > 5
Structure (SMILES): CC(C)CCCCOc1ccc(-c2ccc(C(=O)O)cc2)cc1

pEC50 [1]: > 5
Activity [2]: inactive
Structure (SMILES): CCCCCCCc1ccc(-c2ccc(C(=O)O)s2)cc1

Efficacy [11]: 99%
Structure (SMILES): CC1(C)CCC(C)(C)c2cc(C(=O)Nc3ccc(C(=O)O)cc3)ccc21

Efficacy [10]: 230%
Structure (SMILES): CCCCCCCc1ccc(-c2ccc(C(=O)O)cc2)cc1

EC50 [1]: 39.8 nM
Efficacy [2]: 85%
Efficacy [3]: 42%
EC50 [9]: 631 nM
Efficacy [12]: 35%
Efficacy [11]: 63%
Structure (SMILES): CCCCCCNC(=O)COc1nc(-c2ccc(C(=O)O)cc2)sc1C

EC50 [1]: 63.1 nM
Efficacy [2]: 62%
pEC50 [9]: > 5
pEC50 [5]: > 5
Activity [10]: inactive
Activity [11]: inactive
Structure (SMILES): CCCCCCCOc1ccc(-c2ccc(C(=O)O)cc2)cc1

pEC50 [1]: > 5
Activity [2]: inactive
Structure (SMILES): CCCCCCCc1ccc(-c2ccc(C(=O)O)cc2C)cc1

pEC50 [1]: > 5
Activity [2]: inactive
Structure (SMILES): CCCCCCCOc1nc(-c2ccc(C(=O)O)cc2)sc1C

EC50 [1]: 100 nM
Efficacy [2]: 37%
Structure (SMILES): CCCCCCCCc1ccc(-c2ccc(C(=O)O)cc2C)cc1

EC50 [8]: 398 nM
microsomal CLint [13]: 10 µL/min/mg
clearance [22]: 41 mL/min/kg
Efficacy [2]: 106%
EC50 [9]: 501 nM
EC50 [5]: 631 nM
microsomal CLint [7]: 36 µL/min/mg
Efficacy [10]: 52%
Efficacy [11]: 48%
Structure (SMILES): CCCCOCCOc1nc(-c2ccc(C(=O)O)c(F)c2)sc1C
